Reference: ChEMBL document CHEMBL1156902, “Evaluation of 3,4-dihydroquinazoline-2(1H)-thiones as inhibitors of alpha-MSH-induced melanin production in melanoma B16 cells” (Bioorg Med Chem, 2010)
Activity calls are given as the source filed them. No cut-off for these calls is given here.

What was measured:
[1] = tested on: B16; test: Inhibition of alpha-MSH-induced melanin production in mouse B16 cells at 10 uM after 72 hrs; assay type: functional; conditions: B16, 72 h
[2] = tested on: B16; test: Inhibition of alpha-MSH-induced melanin production in mouse B16 cells after 72 hrs; assay type: functional, cell-based; conditions: B16, 72 h
Procedure, shortened: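 B16 cells were seeded at 2.5 × 10³ per well and held 24 h at 37 °C in 5% CO₂. They were then stimulated with α-MSH for 72 h plus sample (10 nM in methods; 100 nM in results text). Cells were lysed in 1 N NaOH–10% DMSO at 80 °C. Melanin was read at A405 against a synthetic melanin standard, as the mean of 3–5 independent experiments.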

[3] = molecular target: T1, Tyrosinase (Mus musculus) (UniProt P11344); test: Inhibition of mouse tyrosinase in 48 hrs alpha-MSH-induced mouse B16 cells by Western blot analysis; assay type: cell-based
T1 sequence (whole entry): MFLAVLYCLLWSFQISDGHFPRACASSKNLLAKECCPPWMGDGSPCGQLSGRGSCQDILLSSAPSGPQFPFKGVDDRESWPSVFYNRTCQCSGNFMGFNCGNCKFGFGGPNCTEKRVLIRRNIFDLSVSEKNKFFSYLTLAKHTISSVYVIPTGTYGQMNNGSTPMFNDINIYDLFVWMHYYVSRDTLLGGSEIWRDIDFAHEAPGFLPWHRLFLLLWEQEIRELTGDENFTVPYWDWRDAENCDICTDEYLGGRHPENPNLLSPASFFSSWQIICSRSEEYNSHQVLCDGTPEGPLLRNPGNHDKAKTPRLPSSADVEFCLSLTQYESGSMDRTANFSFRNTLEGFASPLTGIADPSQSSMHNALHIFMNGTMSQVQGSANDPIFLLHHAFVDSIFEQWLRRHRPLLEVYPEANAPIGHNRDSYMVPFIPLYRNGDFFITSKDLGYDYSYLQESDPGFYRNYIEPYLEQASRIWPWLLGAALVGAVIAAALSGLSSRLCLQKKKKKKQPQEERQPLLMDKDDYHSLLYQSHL
Procedure, shortened: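 B16 cells were stimulated with α-MSH for 48 h plus compound, then lysed in Tris/NaCl/SDS/NP-40 buffer with protease inhibitors at pH 7.4. Equal protein was run on SDS-PAGE, blotted to PVDF and blocked with milk or BSA. Anti-tyrosinase (1:1000) was applied overnight at 4 °C, with GAPDH (1:5000) as internal control. Detection used an HRP secondary and ECL.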

[4] = molecular target: T1, Tyrosinase (Mus musculus); test: Inhibition of mouse tyrosinase in 48 hrs alpha-MSH-induced mouse B16 cells at 0.3 to 10 uM; assay type: cell-based
[5] = tested on: B16; test: Cytotoxicity against mouse B16 cells assessed as viability at 1 to 30 uM after 72 hrs by MTT assay in presence of alphaMSH; assay type: cell-based; conditions: b16, 72 h
Procedure, shortened: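 B16 cells were exposed to test compound for 72 h with α-MSH (10 nM). They were then given MTT for 2 h, and the formazan was dissolved in 100% DMSO. Viability was read as optical density at 590 nm.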

[6] = tested on: B16; test: Inhibition of alpha-MSH-induced melanin production in mouse B16 cells at 100 uM after 72 hrs; assay type: functional; conditions: B16, 72 h

| SMILES | inhibition at 10 µM [1] [%] | IC50 [2] [µM] | further results |
| --- | --- | --- | --- |
| Cc1ccc(CCN2Cc3cc(Cl)ccc3NC2=S)cc1 | > 100 | 5.5 | – |
| O=C1Nc2ccc(Cl)cc2CN1CCc1ccccc1 | 18 | > 10 | – |
| S=C1Nc2ccc(Cl)cc2CN1CCc1ccc(Cl)cc1 | > 100 | 1.6 | – |
| Cc1ccc2c(c1)CN(CCc1ccc(Cl)cc1)C(=O)N2 | 15 | > 10 | – |
| Cc1ccc2c(c1)CN(CCc1cccc3ccccc13)C(=S)N2 | > 100 | 2.4 | – |
| Cc1ccc2c(c1)NC(=S)N(CCc1ccccc1)C2 | > 100 | 0.8 | – |
| Cc1ccc2c(c1)CN(CCc1ccc(Cl)cc1Cl)C(=S)N2 | > 100 | 0.5 | inhibition [3]: Dose-dependent effect; inhibition [4]: inactive; Activity [5]: Non-toxic |
| Cc1ccc(CCN2Cc3cc(C)ccc3NC2=O)cc1 | 10 | > 10 | – |
| O=c1cc(CO)occ1O [KOJIC ACID] | – | 70 | – |
| Cc1cccc2c1CN(CCc1ccccc1)C(=O)N2 | 18 | 9.8 | – |
| Cc1ccc2c(c1)CN(CCc1ccc(C(C)C)cc1)C(=O)N2 | 6 | > 10 | – |
| Cc1ccc2c(c1)CN(CCc1ccc(Cl)cc1Cl)C(=O)N2 | 11 | > 10 | – |
| Cc1ccc2c(c1)CN(CCc1cccc3ccccc13)C(=O)N2 | 5 | > 10 | – |
| NC(=O)Nc1ccccc1 | – | – | inhibition at 100 µM [6]: 0% |
| Cc1ccc2c(c1)CN(CCc1ccccc1)C(=S)N2 | > 100 | 0.8 | – |
| Cc1ccc(CCN2Cc3cc(Cl)ccc3NC2=O)cc1 | 6 | > 10 | – |
| Cc1ccc2c(c1)CN(CCc1ccc(Cl)cc1)C(=S)N2 | > 100 | 4.3 | – |
| Cc1ccc(CCN2Cc3cc(C)ccc3NC2=S)cc1 | > 100 | 2.7 | – |
| Cc1ccc2c(c1)CN(CCc1ccc(C(C)C)cc1)C(=S)N2 | > 100 | 0.5 | – |
| Cc1ccc2c(c1)CN(CCc1ccccc1)C(=O)N2 | 16 | > 10 | – |
| O=C1Nc2ccc(Cl)cc2CN1CCc1ccc(Cl)cc1 | 7 | > 10 | – |
| Cc1cccc2c1CN(CCc1ccccc1)C(=S)N2 | > 100 | 1.1 | – |
| OC[C@H]1O[C@@H](Oc2ccc(O)cc2)[C@H](O)[C@@H](O)[C@@H]1O [ARBUTIN] | – | 180 | – |
| S=C1Nc2ccc(Cl)cc2CN1CCc1ccccc1 | > 100 | 2.8 | – |
| Cc1ccc2c(c1)NC(=O)N(CCc1ccccc1)C2 | 24 | > 10 | – |
